Experimental data published in ChEMBL document CHEMBL3785040, “Syntheses and Biological Evaluations of Highly Functionalized Hydroxamate Containing and N-Methylthio Monobactams as Anti-Tuberculosis and β-Lactamase Inhibitory Agents” (Medchemcomm, 2016).
pKi: −log10 of the molar value. In brackets after ≈: the same amount, converted by molar mass. Activity calls are given as the source filed them. No cut-off for these calls is given here.

Legend:
[1] = system: Mycobacterium tuberculosis; experiment: Antituberculosis activity against Mycobacterium tuberculosis H37Rv in 7H12 medium incubated for 4 days by Microplate Alamar Blue assay; type: functional; settings: 96 h
Summary of the method: (§1)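 MICs in μM were determined against M. tuberculosis H37Rv by Microplate Alamar Blue assay. Line 2 used 7H12 medium, which is 7H9 medium plus casitone, palmitic acid, albumin and catalase.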

[2] = system: Mycobacterium tuberculosis; experiment: Antituberculosis activity against Mycobacterium tuberculosis H37Rv in glycerol-alanine salts medium incubated for 4 days by Microplate Alamar Blue assay; type: functional; settings: 96 h; summary of the method: as §1
[3] = Inhibition of purified beta-lactamase NDM-1 (unknown origin) using imipenem as substrate preincubated for 10 mins followed by substrate addition
Summary of the method: (§2)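 Test compound was preincubated 10 min with enzyme, then substrate was added and optical density was followed over time to determine Ki (μM). CTX-M-14 (class A), Oxa-48 (class D) and NDM-1 (class B) were purified enzymes; VIM-1 (class B) was a lysate. NDM-1 used imipenem as substrate; the other three used nitrocefin.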

[4] = Inhibition of beta-lactamase VIM-1 lysate (unknown origin) using nitrocefin as substrate preincubated for 10 mins followed by substrate addition; summary of the method: as §2
[5] = Inhibition of purified beta-lactamase Oxa-48 (unknown origin) using nitrocefin as substrate preincubated for 10 mins followed by substrate addition; summary of the method: as §2
[6] = Inhibition of purified beta-lactamase CTX-M-14 (unknown origin) using nitrocefin as substrate preincubated for 10 mins followed by substrate addition; summary of the method: as §2
Mycolicibacterium vaccae = experiment: Antibacterial activity against Mycobacterium vaccae IMET 10670 incubated for 18 to 24 hrs measured after 24 to 48 hrs by agar diffusion assay; type: functional, organism-based
Summary of the method: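 Kirby–Bauer agar diffusion assay; the read-out is the diameter of the inhibition zone in mm.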

Compound: CSN1C(=O)CC1N(OCc1ccccc1)C(=O)c1ccccc1 (racemic)
- MIC [1]: > 50 µM
- MIC [2]: 17.9 µM

Compound: C[C@@H](O[Si](C)(C)C(C)(C)C)[C@H]1C(=O)N[C@@H]1N(O)C(=O)c1ccccc1
- pKi [3]: < 3.80
- MIC [1]: > 50 µM
- pKi [4]: < 3.80
- MIC [2]: > 50 µM
- pKi [5]: < 3.80
- pKi [6]: 6.49

Compound: C=CCON(C(=O)c1ccc([N+](=O)[O-])cc1)C1CC(=O)N1SC (racemic)
- pKi [3]: 7.52
- pKi [4]: 4.64
- pKi [5]: < 3.80
- pKi [6]: 6.19

Compound: CSN1C(=O)[C@@H](NC(=O)Cc2ccccc2)[C@@H]1N(OCc1ccccc1)C(=O)c1ccccc1 (racemic)
- pKi [3]: 7.15
- MIC [1]: 47.3 µM (≈ 22.5 µg/mL)
- pKi [4]: 5.54
- MIC [2]: 11.6 µM
- pKi [5]: 5.71
- pKi [6]: < 3.80

Compound: C[C@@H](O[Si](C)(C)C(C)(C)C)[C@H]1C(=O)N[C@@H]1N(OCc1ccccc1)C(=O)c1ccccc1
- pKi [3]: < 3.80
- MIC [1]: > 100 µM
- pKi [4]: < 3.80
- MIC [2]: > 100 µM
- pKi [5]: < 3.80
- pKi [6]: 6.60

Compound: O=C(Cc1ccccc1)N[C@@H]1C(=O)N[C@H]1N(OCc1ccccc1)C(=O)c1ccccc1
- pKi [3]: 5.26
- MIC [1]: > 100 µM
- pKi [4]: < 3.80
- MIC [2]: 6.05 µM
- pKi [5]: < 3.80
- pKi [6]: < 3.80

Compound: CSN1C(=O)CC1N(OCc1ccccc1)C(=O)c1cc([N+](=O)[O-])cc(C(F)(F)F)c1 (racemic)
- MIC [1]: 23.4 µM (≈ 10.6 µg/mL)
- MIC [2]: 5.92 µM

Compound: C=CCON(C(=O)c1ccc([N+](=O)[O-])cc1)C1CC(=O)N1 (racemic)
- pKi [3]: < 3.80
- pKi [4]: < 3.80
- pKi [5]: < 3.80
- pKi [6]: < 3.80

Compound: C[C@@H](O)[C@H]1C(=O)N[C@@H]1N(OCc1ccccc1)C(=O)c1ccccc1
- pKi [3]: < 3.80
- MIC [1]: > 100 µM
- pKi [4]: < 3.80
- MIC [2]: > 100 µM
- pKi [5]: < 3.80
- pKi [6]: < 3.80

Compound: CC(C)(C)[Si](C)(C)N1C(=O)CC1N(OCc1ccccc1)C(=O)c1ccccc1 (racemic)
- Activity (Mycolicibacterium vaccae): inactive
- pKi [3]: < 3.80
- MIC [1]: 49.2 µM (≈ 20.2 µg/mL)
- pKi [4]: < 3.80
- MIC [2]: 0.28 µM
- pKi [5]: 5.76
- pKi [6]: < 3.80

Compound: CC(C)(C)[Si](C)(C)ON(C(=O)c1ccccc1)[C@@H]1NC(=O)[C@H]1NC(=O)COc1ccccc1 (racemic)
- pKi [3]: 6.02
- pKi [4]: 4.51
- pKi [5]: < 3.80
- pKi [6]: < 3.80

Compound: CSN1C(=O)[C@@H](NC(=O)COc2ccccc2)[C@@H]1N(OCc1ccccc1)C(=O)c1cc([N+](=O)[O-])cc(C(F)(F)F)c1 (racemic)
- pKi [3]: 6.82
- MIC [1]: > 100 µM
- pKi [4]: < 3.80
- MIC [2]: 64.1 µM
- pKi [5]: < 3.80
- pKi [6]: < 3.80

Compound: O=C1CC(N(OCc2ccccc2)C(=O)c2cc([N+](=O)[O-])cc(C(F)(F)F)c2)N1 (racemic)
- MIC [1]: 44.7 µM (≈ 18.3 µg/mL)
- MIC [2]: 30.3 µM

Compound: CCOc1ccc(C(=O)N(OCc2ccccc2)C2CC(=O)N2SC)cc1 (racemic)
- pKi [3]: 7.15
- MIC [1]: > 100 µM
- pKi [4]: < 3.80
- MIC [2]: 34.8 µM
- pKi [5]: < 3.80
- pKi [6]: < 3.80

Compound: CSN1C(=O)[C@@H](NC(=O)COc2ccccc2)[C@@H]1N(OCc1ccccc1)C(=O)c1ccccc1 (racemic)
- Activity (Mycolicibacterium vaccae): inactive
- pKi [3]: 7.22
- MIC [1]: 6 µM (≈ 2.95 µg/mL)
- pKi [4]: < 3.80
- MIC [2]: > 50 µM
- pKi [5]: < 3.80
- pKi [6]: < 3.80

Compound: CSN1C(=O)[C@@H](NC(=O)Cc2ccccc2)[C@@H]1OC(C)=O
- MIC [1]: 47.6 µM (≈ 14.7 µg/mL)
- MIC [2]: 10.7 µM

Compound: CC(=O)O[C@@H]1NC(=O)[C@H]1NC(=O)COc1ccccc1
- pKi [3]: 5.23
- pKi [4]: < 3.80
- pKi [5]: < 3.80
- pKi [6]: < 3.80

Compound: C[C@H]1COC2(CCN(c3nc(=O)c4cc(C(F)(F)F)cc([N+](=O)[O-])c4s3)CC2)O1 [BTZ-043]
- MIC [1]: < 0.004 µM
- MIC [2]: < 0.004 µM

Compound: CCOc1ccc(C(=O)N(OCc2ccccc2)C2CC(=O)N2)cc1 (racemic)
- pKi [3]: < 3.80
- MIC [1]: > 100 µM
- pKi [4]: < 3.80
- MIC [2]: 49.3 µM
- pKi [5]: < 3.80
- pKi [6]: < 3.80

Compound: O=C(COc1ccccc1)N[C@@H]1C(=O)N[C@H]1N(OCc1ccccc1)C(=O)c1ccccc1
- pKi [3]: < 3.80
- MIC [1]: 5.93 µM (≈ 2.64 µg/mL)
- pKi [4]: < 3.80
- MIC [2]: < 0.195 µM
- pKi [5]: < 3.80
- pKi [6]: 7.30

Compound: C=CCON(C(=O)c1cc([N+](=O)[O-])cc(C(F)(F)F)c1)C1CC(=O)N1 (racemic)
- pKi [3]: < 3.80
- pKi [4]: < 3.80
- pKi [5]: 5.71
- pKi [6]: < 3.80

Compound: CO[C@H]1/C=C/O[C@@]2(C)Oc3c(C)c(O)c4c(O)c(c(/C=N/N5CCN(C)CC5)c(O)c4c3C2=O)NC(=O)/C(C)=C\C=C\[C@H](C)[C@H](O)[C@@H](C)[C@@H](O)[C@@H](C)[C@H](OC(C)=O)[C@@H]1C [RIFAMPIN]
- MIC [1]: 0.05 µM (≈ 0.0411 µg/mL)
- MIC [2]: 0.04 µM

Compound: CSN1C(=O)[C@H]([C@@H](C)O[Si](C)(C)C(C)(C)C)[C@H]1N(OCc1ccccc1)C(=O)c1ccccc1
- Activity (Mycolicibacterium vaccae): inactive
- pKi [3]: < 3.80
- MIC [1]: 10.3 µM (≈ 5.14 µg/mL)
- pKi [4]: < 3.80
- MIC [2]: 0.753 µM
- pKi [5]: < 3.80
- pKi [6]: 6.40

Compound: C=CCON(C(=O)c1cc([N+](=O)[O-])cc(C(F)(F)F)c1)C1CC(=O)N1SC (racemic)
- pKi [3]: 7.40
- pKi [4]: 4.23
- pKi [5]: < 3.80
- pKi [6]: < 3.80

Compound: CSN1C(=O)CC1N(OCc1ccccc1)C(=O)c1ccc([N+](=O)[O-])cc1 (racemic)
- pKi [3]: 6.01
- MIC [1]: > 100 µM
- pKi [4]: < 3.80
- MIC [2]: 24.2 µM
- pKi [5]: < 3.80
- pKi [6]: < 3.80
